ChEMBL document CHEMBL1156233, “Synthesis and anti-HIV activity of alkylated quinoline 2,4-diols” (Bioorg Med Chem, 2010)

Legend:
[1] = Cytotoxicity against human CEM cells expressing GFP after 48 to 72 hrs by MTT assay; assay type: cell-based; details: CEM cells expressing GFP (CCRF-CEM)
Procedure, shortened: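 MTT cell-viability kit used per the manufacturer's protocol. CEM-GFP cells were seeded at 2 × 10⁴ cells/well and given compound at a range of concentrations, with untreated wells as controls. Formazan was solubilized and read at 540 nm. CC50 is the concentration reducing cell proliferation by 50% (n = 3).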

[2] = tested on: Human immunodeficiency virus 1; assay: Antiviral activity against Human immunodeficiency virus 1 NL4.3 infected human CEM cells expressing GFP measured up to 8 days postinfection by p24 antigen capture ELISA; assay type: functional, organism-based; details: Human immunodeficiency virus 1, NL4.3, CCRF-CEM, 192 h
Procedure, shortened: (§1)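 CD4+ T-lymphoblastoid CEM-GFP cells were infected with HIV-1 NL4-3 at MOI 0.05, following the lab's published protocol. Cells were then exposed to each compound at a concentration found non-cytotoxic by MTT and kept up to 8 days post infection. Virus was read out by p24 antigen-capture ELISA. IC50 is the concentration giving 50% protection of cells from virus (n = 3).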

[3] = tested on: Human immunodeficiency virus 1; assay: Antiviral activity against Human immunodeficiency virus 1 NL4.3 infected human CEM cells expressing GFP at 23.51 uM measured up to 8 days postinfection by p24 antigen capture ELISA; assay type: functional; details: Human immunodeficiency virus 1, NL4.3, CCRF-CEM, 192 h; procedure, shortened: as §1
[4] = Therapeutic index, ratio of CC50 for human CEM cells expressing GFP to IC50 for Human immunodeficiency virus 1 NL4.3; assay type: cell-based, CCRF-CEM; details: read-out: Ratio CC50/IC50
[5] = tested on: Human immunodeficiency virus 1; assay: Antiviral activity against Human immunodeficiency virus 1 NL4.3 infected human CEM cells expressing GFP at 18.58 uM measured up to 8 days postinfection by p24 antigen capture ELISA; assay type: functional; details: Human immunodeficiency virus 1, NL4.3, CCRF-CEM, 192 h; procedure, shortened: as §1
[6] = tested on: Human immunodeficiency virus 1; assay: Antiviral activity against Human immunodeficiency virus 1 NL4.3 infected human CEM cells expressing GFP at 14.98 uM measured up to 8 days postinfection by p24 antigen capture ELISA; assay type: functional; details: Human immunodeficiency virus 1, NL4.3, CCRF-CEM, 192 h; procedure, shortened: as §1
[7] = tested on: Human immunodeficiency virus 1; assay: Antiviral activity against Human immunodeficiency virus 1 NL4.3 infected human CEM cells expressing GFP at 24.48 uM measured up to 8 days postinfection by p24 antigen capture ELISA; assay type: functional; details: Human immunodeficiency virus 1, NL4.3, CCRF-CEM, 192 h; procedure, shortened: as §1
[8] = Solubility of the compound; assay type: physicochemical
[9] = tested on: Human immunodeficiency virus 1; assay: Antiviral activity against Human immunodeficiency virus 1 NL4.3 infected human CEM cells expressing GFP at 12.30 uM measured up to 8 days postinfection by p24 antigen capture ELISA; assay type: functional; details: Human immunodeficiency virus 1, NL4.3, CCRF-CEM, 192 h; procedure, shortened: as §1
[10] = tested on: Human immunodeficiency virus 1; assay: Antiviral activity against Human immunodeficiency virus 1 NL4.3 infected human CEM cells expressing GFP at 22.30 uM measured up to 8 days postinfection by p24 antigen capture ELISA; assay type: functional; details: Human immunodeficiency virus 1, NL4.3, CCRF-CEM, 192 h; procedure, shortened: as §1
[11] = tested on: Human immunodeficiency virus 1; assay: Antiviral activity against Human immunodeficiency virus 1 NL4.3 infected human CEM cells expressing GFP at 27.42 uM measured up to 8 days postinfection by p24 antigen capture ELISA; assay type: functional; details: Human immunodeficiency virus 1, NL4.3, CCRF-CEM, 192 h; procedure, shortened: as §1
[12] = tested on: Human immunodeficiency virus 1; assay: Antiviral activity against Human immunodeficiency virus 1 NL4.3 infected human CEM cells expressing GFP at 8.41 uM measured up to 8 days postinfection by p24 antigen capture ELISA; assay type: functional; details: Human immunodeficiency virus 1, NL4.3, CCRF-CEM, 192 h; procedure, shortened: as §1
[13] = tested on: Human immunodeficiency virus 1; assay: Antiviral activity against Human immunodeficiency virus 1 NL4.3 infected human CEM cells expressing GFP at 43.29 uM measured up to 8 days postinfection by p24 antigen capture ELISA; assay type: functional; details: Human immunodeficiency virus 1, NL4.3, CCRF-CEM, 192 h; procedure, shortened: as §1
[14] = tested on: Human immunodeficiency virus 1; assay: Antiviral activity against Human immunodeficiency virus 1 NL4.3 infected human CEM cells expressing GFP at 1.59 uM measured up to 8 days postinfection by p24 antigen capture ELISA; assay type: functional; details: Human immunodeficiency virus 1, NL4.3, CCRF-CEM, 192 h; procedure, shortened: as §1
[15] = tested on: Human immunodeficiency virus 1; assay: Antiviral activity against Human immunodeficiency virus 1 NL4.3 infected human CEM cells expressing GFP at 59.80 uM measured up to 8 days postinfection by p24 antigen capture ELISA; assay type: functional; details: Human immunodeficiency virus 1, NL4.3, CCRF-CEM, 192 h; procedure, shortened: as §1
[16] = tested on: Human immunodeficiency virus 1; assay: Antiviral activity against Human immunodeficiency virus 1 NL4.3 infected human CEM cells expressing GFP at 1.84 uM measured up to 8 days postinfection by p24 antigen capture ELISA; assay type: functional; details: Human immunodeficiency virus 1, NL4.3, CCRF-CEM, 192 h; procedure, shortened: as §1
[17] = tested on: Human immunodeficiency virus 1; assay: Antiviral activity against Human immunodeficiency virus 1 NL4.3 infected human CEM cells expressing GFP at 20.20 uM measured up to 8 days postinfection by p24 antigen capture ELISA; assay type: functional; details: Human immunodeficiency virus 1, NL4.3, CCRF-CEM, 192 h; procedure, shortened: as §1
[18] = tested on: Human immunodeficiency virus 1; assay: Antiviral activity against Human immunodeficiency virus 1 NL4.3 infected human CEM cells expressing GFP at 35.17 uM measured day 8 on post infection by p24 antigen capture ELISA; assay type: functional; details: Human immunodeficiency virus 1, NL4.3, CCRF-CEM, 192 h; procedure, shortened: as §1
[19] = tested on: Human immunodeficiency virus 1; assay: Antiviral activity against Human immunodeficiency virus 1 NL4.3 infected human CEM cells expressing GFP at 30.56 uM measured up to 8 days postinfection by p24 antigen capture ELISA; assay type: functional; details: Human immunodeficiency virus 1, NL4.3, CCRF-CEM, 192 h; procedure, shortened: as §1
[20] = tested on: Human immunodeficiency virus 1; assay: Antiviral activity against Human immunodeficiency virus 1 NL4.3 infected human CEM cells expressing GFP at […] uM measured up to 8 days postinfection by p24 antigen capture ELISA; assay type: functional; details: Human immunodeficiency virus 1, NL4.3, CCRF-CEM, 192 h
[21] = tested on: Human immunodeficiency virus 1; assay: Antiviral activity against Human immunodeficiency virus 1 NL4.3 infected human CEM cells expressing GFP at 1.68 uM measured up to 8 days postinfection by p24 antigen capture ELISA; assay type: functional; details: Human immunodeficiency virus 1, NL4.3, CCRF-CEM, 192 h; procedure, shortened: as §1
[22] = tested on: Human immunodeficiency virus 1; assay: Antiviral activity against Human immunodeficiency virus 1 NL4.3 infected human CEM cells expressing GFP at 21.20 uM measured up to 8 days postinfection by p24 antigen capture ELISA; assay type: functional; details: Human immunodeficiency virus 1, NL4.3, CCRF-CEM, 192 h; procedure, shortened: as §1
[23] = tested on: Human immunodeficiency virus 1; assay: Antiviral activity against Human immunodeficiency virus 1 NL4.3 infected human CEM cells expressing GFP at 4.98 uM measured up to 8 days postinfection by p24 antigen capture ELISA; assay type: functional; details: Human immunodeficiency virus 1, NL4.3, CCRF-CEM, 192 h
Procedure, shortened: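 Human CD4+ T-cell line CEM-GFP infected with HIV-1 NL4.3 at MOI 0.05, then incubated with compound at a non-cytotoxic concentration (chosen from a prior MTT viability assay in CEM-GFP) for up to 8 days post-infection. Protection is read by p24 antigen capture ELISA, n = 3.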

[24] = tested on: Human immunodeficiency virus 1; assay: Antiviral activity against Human immunodeficiency virus 1 NL4.3 infected human CEM cells expressing GFP at 65.93 uM measured up to 8 days postinfection by p24 antigen capture ELISA; assay type: functional; details: Human immunodeficiency virus 1, NL4.3, CCRF-CEM, 192 h; procedure, shortened: as §1
[25] = tested on: Human immunodeficiency virus 1; assay: Antiviral activity against Human immunodeficiency virus 1 NL4.3 infected human CEM cells expressing GFP at 16.73 uM measured up to 8 days postinfection by p24 antigen capture ELISA; assay type: functional; details: Human immunodeficiency virus 1, NL4.3, CCRF-CEM, 192 h; procedure, shortened: as §1
[26] = tested on: Human immunodeficiency virus 1; assay: Antiviral activity against Human immunodeficiency virus 1 NL4.3 infected human CEM cells expressing GFP at 19.60 uM measured up to 8 days postinfection by p24 antigen capture ELISA; assay type: functional; details: Human immunodeficiency virus 1, NL4.3, CCRF-CEM, 192 h; procedure, shortened: as §1
[27] = tested on: Human immunodeficiency virus 1; assay: Antiviral activity against Human immunodeficiency virus 1 NL4.3 infected human CEM cells expressing GFP at 23.36 uM measured up to 8 days postinfection by p24 antigen capture ELISA; assay type: functional; details: Human immunodeficiency virus 1, NL4.3, CCRF-CEM, 192 h; procedure, shortened: as §1
[28] = tested on: Human immunodeficiency virus 1; assay: Antiviral activity against Human immunodeficiency virus 1 NL4.3 infected human CEM cells expressing GFP at 31.12 uM measured up to 8 days postinfection by p24 antigen capture ELISA; assay type: functional; details: Human immunodeficiency virus 1, NL4.3, CCRF-CEM, 192 h; procedure, shortened: as §1

| Structure (SMILES) | CC50 [1] [µM] | IC50 [2] [µM] | selectivity ratio [4] | also measured |
| --- | --- | --- | --- | --- |
| C=CC(C)(C)C1(CC=C(C)C)C(=O)Nc2ccccc2C1=O (stereo not given) [BUCHAPINE] | 55.9 | 2.99 | 18.7 | inhibition at 23.51 µM [3]: 80.1% |
| C#CCOc1cc(OCCC(C)C)nc2ccccc12 |  |  |  | inhibition at 18.58 µM [5]: 56.4% |
| C#CCOc1cc(OCC=C(C)C)nc2ccccc12 |  |  |  | inhibition at 14.98 µM [6]: 2.56% |
| CCCC1(CCC)C(=O)Nc2ccccc2C1=O | 113 | 16.7 | 6.78 | inhibition at 24.48 µM [7]: 74.7% |
| CCCCC1(CCCC)C(=O)Nc2ccccc2C1=O |  |  |  | solubility [8]: Insoluble |
| CCCCCCCCOc1cc(OCCCCCCCC)c2ccccc2n1 |  |  |  | solubility [8]: Insoluble |
| CC(C)=CCCC1(CCC=C(C)C)C(=O)Nc2ccccc2C1=O | 67.4 | 3.23 | 20.9 | inhibition at 12.3 µM [9]: 82% |
| C=CCOc1cc(OCC=C(C)C)c2ccccc2n1 |  |  |  | inhibition at 22.3 µM [10]: 35% |
| C#CCOc1c(CC#C)c(O)nc2ccccc12 | 147 | 11.6 | 12.7 | inhibition at 27.42 µM [11]: 92.4% |
| CC(C)=CCC1(CC=C(C)C)C(=O)Nc2ccccc2C1=O | 62.6 | 2.35 | 26.6 | inhibition at 8.41 µM [12]: 96% |
| CC(C)CCOc1cc(O)nc2ccccc12 | 115 | 3.89 | 29.5 | inhibition at 43.29 µM [13]: 76.7% |
| CC(C)=CCCOc1cc(OCCC(C)C)c2ccccc2n1 |  |  |  | inhibition at 1.59 µM [14]: 15% |
| CC(C)CCOc1c(CCC(C)C)c(O)nc2ccccc12 | 160 | 34.9 | 4.59 | inhibition at 59.8 µM [15]: 88.6% |
| C=CCOc1cc(OCCC(C)C)c2ccccc2n1 |  |  |  | inhibition at 1.84 µM [16]: 23% |
| CC(C)=CCOc1c(CC=C(C)C)c(O)nc2ccccc12 | 71.2 | 3.8 | 18.7 | inhibition at 20.2 µM [17]: 87.5% |
| C#CCOc1cc(O)nc2ccccc12 | 103 | 19.3 | 5.3 | inhibition at 35.17 µM [18]: 65.1% |
| CC(C)=CCOc1cc(O)nc2ccccc12 | 77.4 | 8.95 | 8.64 | inhibition at 30.56 µM [19]: 95.5% |
| CC(C)Oc1c(C(C)C)c(O)nc2ccccc12 |  |  |  | solubility [8]: Insoluble |
| CC(C)=CCCOc1c(CCC=C(C)C)c(O)nc2ccccc12 | 103 | 8.76 | 11.8 | inhibition at 23.07 µM [20]: 68.3% |
| CC(C)=CCOc1cc(OCCC(C)C)c2ccccc2n1 |  |  |  | inhibition at 1.68 µM [21]: 31.2% |
| C=CCOc1cc(OCCC=C(C)C)c2ccccc2n1 |  |  |  | inhibition at 21.2 µM [22]: 16% |
| Cc1cn([C@H]2C[C@H](N=[N+]=[N-])[C@@H](CO)O2)c(=O)[nH]c1=O [ZIDOVUDINE] |  | 1.04 |  | inhibition at 4.98 µM [23]: 89.8% |
| CCCCOc1c(CCCC)c(O)nc2ccccc12 | 192 | 34.4 | 5.56 | inhibition at 65.93 µM [24]: 81% |
| C#CCOc1cc(OCC=C)nc2ccccc12 |  |  |  | inhibition at 16.73 µM [25]: 16.1% |
| C#CCOc1cc(OCCCC)nc2ccccc12 |  |  |  | inhibition at 19.6 µM [26]: 56.4% |
| CC(C)CCOc1cc(OCc2ccccc2)nc2ccccc12 |  |  |  | inhibition at 23.36 µM [27]: 47% |
| C=CCC1(CC=C)C(=O)Nc2ccccc2C1=O |  |  |  | inhibition at 31.12 µM [28]: 44.3% |
| CC(C)=CCCOc1cc(OCCC=C(C)C)c2ccccc2n1 |  |  |  | inhibition at 12.3 µM [9]: 32.7% |
